Assay results from ChEMBL document CHEMBL1154167, “Discovery of azetidinyl ketolides for the treatment of susceptible and multidrug resistant community-acquired respiratory tract infections” (J Med Chem, 2009).
Converted amounts (≈) assume the structure as drawn.

Assays:
[1] = Metabolic stability in human liver cytosol assessed as compound turnover at 1 uM after 60 mins; format: ADME, tissue-based; conditions: 1 h
Method in brief: (§1)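 Human liver cytosol incubations, used as a readout of aldehyde oxidase metabolism, run with and without the AO inhibitor raloxifene.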

Streptococcus pneumoniae [2] = experiment: Antibacterial activity against multidrug-resistant Streptococcus pneumoniae 1175 harboring mefA gene by NCCLS method; format: functional
[3] = Metabolic stability in human liver cytosol assessed as compound turnover at 1 uM in presence of aldehyde oxidase inhibitor raloxifene; format: ADME; method in brief: as §1
Streptococcus pyogenes = experiment: Antibacterial activity against multidrug-resistant Streptococcus pyogenes 1079 harboring ermB gene by NCCLS method; format: functional
Haemophilus influenzae [4] = experiment: Antibacterial activity against multidrug-susceptible Haemophilus influenzae 1325 by NCCLS method; format: functional
[5] = Metabolic stability in human liver microsomes assessed as hepatic extraction ratio at 1 uM; format: ADME, Microsome; conditions: read-out: ERH
Method in brief: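 Human liver microsomes used to screen for metabolic clearance; the readout was the microsomal extraction ratio (ER).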

Streptococcus pneumoniae [6] = experiment: Antibacterial activity against multidrug-susceptible Streptococcus pneumoniae 1016 by NCCLS method; format: functional
[7] = target: Voltage-gated inwardly rectifying potassium channel KCNH2 (Homo sapiens, UniProt Q12809); experiment: Inhibition of human ERG by patch-clamp assay
Streptococcus pneumoniae [8] = experiment: Antibacterial activity against multidrug-resistant Streptococcus pneumoniae 1095 harboring ermB gene by NCCLS method; format: functional
Streptococcus pneumoniae [9] = experiment: Antibacterial activity against multidrug-resistant Streptococcus pneumoniae 1095 harboring ermB infected in po dosed mouse respiratory tract model assessed as survival administered 18 hrs postinfection BID for 2 days measured on day 10 postinfection; format: functional; conditions: Streptococcus pneumoniae, 1095, po; read-out: PD50
Method in brief: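 Murine respiratory tract infection model using S. pneumoniae 1095 (erm). Compounds were given orally. The outcome was the 50% protective dose (PD50), reported as (mg/kg)/dose.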

Haemophilus influenzae [10] = experiment: Antibacterial activity against multidrug-susceptible Haemophilus influenzae 1325 infected in po dosed Mongolian gerbil otitis media model assessed as reduction of bacterial infection administered 18 hrs postinfection TID for 2 days measured on day 4 postinfection; format: functional; conditions: Haemophilus influenzae, 1325, po
Method in brief: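 Gerbil otitis media model infected with H. influenzae 1325; compounds given orally. Efficacy expressed as ED50 in (mg/kg)/dose.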

Chain of Voltage-gated inwardly rectifying potassium channel KCNH2 (Q12809 whole entry): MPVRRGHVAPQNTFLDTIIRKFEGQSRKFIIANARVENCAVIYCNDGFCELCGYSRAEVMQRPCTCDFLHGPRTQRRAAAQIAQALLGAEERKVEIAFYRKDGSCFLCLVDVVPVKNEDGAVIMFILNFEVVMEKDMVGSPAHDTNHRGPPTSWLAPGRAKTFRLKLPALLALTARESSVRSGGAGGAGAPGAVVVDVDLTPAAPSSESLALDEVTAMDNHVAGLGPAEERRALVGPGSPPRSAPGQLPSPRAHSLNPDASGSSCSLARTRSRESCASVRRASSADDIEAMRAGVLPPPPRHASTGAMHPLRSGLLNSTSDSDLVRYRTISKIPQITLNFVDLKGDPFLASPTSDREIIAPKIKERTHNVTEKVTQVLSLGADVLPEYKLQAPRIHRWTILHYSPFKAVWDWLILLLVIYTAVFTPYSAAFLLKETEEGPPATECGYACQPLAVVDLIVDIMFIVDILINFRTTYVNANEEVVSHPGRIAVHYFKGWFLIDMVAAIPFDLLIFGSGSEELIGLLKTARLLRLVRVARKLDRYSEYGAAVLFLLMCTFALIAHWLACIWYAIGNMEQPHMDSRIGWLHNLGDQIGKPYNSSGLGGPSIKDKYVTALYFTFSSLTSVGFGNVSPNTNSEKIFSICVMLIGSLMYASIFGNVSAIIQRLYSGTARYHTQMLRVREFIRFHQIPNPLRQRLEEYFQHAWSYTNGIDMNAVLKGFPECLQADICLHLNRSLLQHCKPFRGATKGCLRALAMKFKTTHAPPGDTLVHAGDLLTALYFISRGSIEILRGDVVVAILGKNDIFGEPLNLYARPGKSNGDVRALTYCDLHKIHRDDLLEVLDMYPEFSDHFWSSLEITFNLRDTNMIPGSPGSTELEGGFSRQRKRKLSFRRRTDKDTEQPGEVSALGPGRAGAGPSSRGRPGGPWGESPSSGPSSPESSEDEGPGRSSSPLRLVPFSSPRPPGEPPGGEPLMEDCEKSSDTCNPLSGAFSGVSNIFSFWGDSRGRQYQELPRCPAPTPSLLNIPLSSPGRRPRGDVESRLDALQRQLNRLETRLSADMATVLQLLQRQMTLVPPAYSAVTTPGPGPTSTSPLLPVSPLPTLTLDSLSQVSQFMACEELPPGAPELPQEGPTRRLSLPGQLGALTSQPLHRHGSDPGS

| Structure (SMILES) | Stability [1] | MIC (Streptococcus pneumoniae [2]) [µg/mL] | half-life at 1 µM [3] [min] | MIC (Streptococcus pyogenes) [µg/mL] | MIC (Haemophilus influenzae [4]) [µg/mL] | hepatic extraction ratio at 1 µM [5] | MIC (Streptococcus pneumoniae [6]) [µg/mL] | IC50 [7] [µM] | MIC (Streptococcus pneumoniae [8]) [µg/mL] | ED50 (Streptococcus pneumoniae [9]) [mg/kg] | ED50 (Haemophilus influenzae [10]) [mg/kg] |
| --- | --- | --- | --- | --- | --- | --- | --- | --- | --- | --- | --- |
| CC[C@H]1OC(=O)[C@H](C)C(=O)[C@H](C)[C@@H](O[C@@H]2O[C@H](C)C[C@H](N(C)C)[C@H]2O)[C@](C)(O)C[C@@H](C)C(=O)[C@H](C)[C@H]2N(C3CN(Cc4c(O)cnc5ncccc45)C3)C(=O)O[C@]12C | Unstable | ≤ 0.06 | < 120 | 0.25 (≈ 0.308 µM) | 4 (≈ 4.93 µM) | < 0.3 | ≤ 0.06 | 140 | ≤ 0.06 |  |  |
| CC[C@H]1OC(=O)[C@H](C)C(=O)[C@H](C)[C@@H](O[C@@H]2O[C@H](C)C[C@H](N(C)C)[C@H]2O)[C@](C)(O)C[C@@H](C)C(=O)[C@H](C)[C@H]2N(C3CN(Cc4cccc5nc[nH]c45)C3)C(=O)O[C@]12C |  | 0.5 (≈ 0.638 µM) | < 120 | 8 (≈ 10.2 µM) | 8 (≈ 10.2 µM) |  | ≤ 0.06 |  | 0.125 (≈ 0.159 µM) |  |  |
| CC[C@H]1OC(=O)[C@H](C)[C@@H](O[C@H]2C[C@@](C)(OC)[C@@H](O)[C@H](C)O2)[C@H](C)[C@@H](O[C@@H]2O[C@H](C)C[C@H](N(C)C)[C@H]2O)[C@](C)(OC)C[C@@H](C)C(=O)[C@H](C)[C@@H](O)[C@]1(C)O [CLARITHROMYCIN] |  | 16 (≈ 21.4 µM) | < 120 | > 64 | 16 (≈ 21.4 µM) |  | ≤ 0.06 |  | > 64 | > 100 | > 100 |
| CC[C@H]1OC(=O)[C@H](C)C(=O)[C@H](C)[C@@H](O[C@@H]2O[C@H](C)C[C@H](N(C)C)[C@H]2O)[C@](C)(O)C[C@@H](C)C(=O)[C@H](C)[C@H]2N(C3CN(Cc4ccnc5cccnc45)C3)C(=O)O[C@]12C | Stable | ≤ 0.06 | < 120 | 1 (≈ 1.26 µM) | 8 (≈ 10.1 µM) | 0.7 | ≤ 0.06 | 196 | ≤ 0.06 |  |  |
| CC[C@H]1OC(=O)[C@H](C)C(=O)[C@H](C)[C@@H](O[C@@H]2O[C@H](C)C[C@H](N(C)C)[C@H]2O)[C@](C)(O)C[C@@H](C)C(=O)[C@H](C)[C@H]2N(C3CN([C@H](C)c4ccnc5ncccc45)C3)C(=O)O[C@]12C | Unstable | 0.25 (≈ 0.309 µM) | < 120 | 1 (≈ 1.23 µM) | 4 (≈ 4.94 µM) | 0.3 | ≤ 0.06 | 43 | ≤ 0.06 | 54.5 | 35.6 |
| CC[C@H]1OC(=O)[C@H](C)C(=O)[C@H](C)[C@@H](O[C@@H]2O[C@H](C)C[C@H](N(C)C)[C@H]2O)[C@](C)(OC)C[C@@H](C)C(=O)[C@H](C)[C@H]2N(CCCCn3cnc(-c4cccnc4)c3)C(=O)O[C@]12C [TELITHROMYCIN] | Stable | ≤ 0.06 | < 120 | 32 (≈ 39.4 µM) | 4 (≈ 4.93 µM) | 0.7 | ≤ 0.06 | 40 | ≤ 0.06 | 31.2 | 37.5 |
| CC[C@H]1OC(=O)[C@H](C)C(=O)[C@H](C)[C@@H](O[C@@H]2O[C@H](C)C[C@H](N(C)C)[C@H]2O)[C@](C)(O)C[C@@H](C)C(=O)[C@H](C)[C@H]2N(C3CN(Cc4c(O)cnc5cccnc45)C3)C(=O)O[C@]12C | Stable | ≤ 0.06 | < 120 | 0.5 (≈ 0.616 µM) | 4 (≈ 4.93 µM) | < 0.3 | ≤ 0.06 | 67 | ≤ 0.06 | 26.8 | 53.6 |
| CC[C@H]1OC(=O)[C@H](C)C(=O)[C@H](C)[C@@H](O[C@@H]2O[C@H](C)C[C@H](N(C)C)[C@H]2O)[C@](C)(O)C[C@@H](C)C(=O)[C@H](C)[C@H]2N(C3CN(Cc4ccnc5ncccc45)C3)C(=O)O[C@]12C | Unstable | 0.12 (≈ 0.151 µM) | < 120 | 1 (≈ 1.26 µM) | 4 (≈ 5.03 µM) | 0.6 | ≤ 0.06 | 80 | ≤ 0.06 |  |  |
| CC[C@H]1OC(=O)[C@H](C)C(=O)[C@H](C)[C@@H](O[C@@H]2O[C@H](C)C[C@H](N(C)C)[C@H]2O)[C@](C)(O)C[C@@H](C)C(=O)[C@H](C)[C@H]2N(C3CN(Cc4c(OC)cnc5ncccc45)C3)C(=O)O[C@]12C |  | ≤ 0.06 | < 120 | ≤ 0.06 | 8 (≈ 9.69 µM) | 0.8 | ≤ 0.06 |  | ≤ 0.06 |  |  |
| CC[C@H]1OC(=O)[C@H](C)C(=O)[C@H](C)[C@@H](O[C@@H]2O[C@H](C)C[C@H](N(C)C)[C@H]2O)[C@](C)(O)C[C@@H](C)C(=O)[C@H](C)[C@H]2N(C3CN([C@@H](C)c4ccnc5ncccc45)C3)C(=O)O[C@]12C |  | 0.25 (≈ 0.309 µM) | < 120 | 16 (≈ 19.8 µM) | 16 (≈ 19.8 µM) |  | ≤ 0.06 |  | ≤ 0.06 |  |  |
